Measurements reported in ChEMBL document CHEMBL2331240, “Focused library development of 2-phenylacrylamides as broad spectrum cytotoxic agents” (2013).
Calls of active or inactive are those of the source. The calls are words filed in the database; no cut-off is given here.

Assays:
A-431 = experiment: Cytotoxicity against human A431 cells assessed as growth inhibition at 25 uM measured after 72 hrs by MTT assay; assay type: functional, cell-based
How it was run: (§1)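 Log-phase cells were plated in duplicate at 2500–4000 cells/well in DMEM with 10% FBS, glutamine and antibiotics, at 37 °C under 5% CO2. Drug was added 24 h after plating from a 40 mM DMSO stock, to a final 25 μM. After 72 h exposure, MTT was read at 540 nm and % growth inhibition was calculated, with 100% meaning total growth inhibition.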

MIA = experiment: Cytotoxicity against human MIA cells assessed as growth inhibition at 25 uM measured after 72 hrs by MTT assay; assay type: functional; how it was run: as §1
DU-145 = experiment: Cytotoxicity against human DU145 cells assessed as growth inhibition at 25 uM measured after 72 hrs by MTT assay; assay type: functional, cell-based; how it was run: as §1
A2780 = experiment: Cytotoxicity against human A2780 cells assessed as growth inhibition at 25 uM measured after 72 hrs by MTT assay; assay type: functional; how it was run: as §1
SW480 = experiment: Cytotoxicity against human SW480 cells assessed as growth inhibition at 25 uM measured after 72 hrs by MTT assay; assay type: functional; how it was run: as §1
NCI-H460 = experiment: Cytotoxicity against human H460 cells assessed as growth inhibition at 25 uM measured after 72 hrs by MTT assay; assay type: functional, cell-based; how it was run: as §1
HT-29 = experiment: Cytotoxicity against human HT-29 cells assessed as growth inhibition at 25 uM measured after 72 hrs by MTT assay; assay type: functional, cell-based; how it was run: as §1
SMA = experiment: Cytotoxicity against mouse SMA cells assessed as growth inhibition at 25 uM measured after 72 hrs by MTT assay
SJ-G2 = experiment: Cytotoxicity against human SJ-G2 cells assessed as growth inhibition at 25 uM measured after 72 hrs by MTT assay; assay type: functional, cell-based; how it was run: as §1
BE(2)-C = experiment: Cytotoxicity against human BE(2)-C cells assessed as growth inhibition at 25 uM measured after 72 hrs by MTT assay; assay type: functional; how it was run: as §1
MCF7 = experiment: Cytotoxicity against human MCF7 cells assessed as growth inhibition at 25 uM measured after 72 hrs by MTT assay; assay type: functional; how it was run: as §1

Compound	growth inhibition (GI) (A-431)	growth inhibition (GI) (MIA)	growth inhibition (GI) (DU-145)	growth inhibition (GI) (A2780)	growth inhibition (GI) (SW480)	growth inhibition (GI) (NCI-H460)	growth inhibition (GI) (HT-29)	growth inhibition (GI) (SMA)	growth inhibition (GI) (SJ-G2)	growth inhibition (GI) (BE(2)-C)	growth inhibition (GI) (MCF7)	inhibition of growth at 25 µM (MCF7; MCF7, 72 h, read-out: GI) [%]
N#C/C(=C\c1ccc(Cl)cc1)C(=O)c1c[nH]c2ccccc12	inactive	inactive	inactive	inactive	inactive	inactive	inactive	inactive	inactive	inactive	inactive	–
N#C/C(=C\c1ccc2ccccc2c1)C(=O)c1c[nH]c2ccccc12	inactive	inactive	inactive	inactive	inactive	inactive	inactive	inactive	inactive	inactive	–	40
COc1ccc(/C=C(\C#N)C(=O)c2ccc[nH]2)cc1	inactive	inactive	inactive	inactive	inactive	inactive	inactive	inactive	inactive	inactive	inactive	–
Cc1ccc(/C=C(\C#N)C(=O)NCc2ccc(Cl)c(Cl)c2)cc1	inactive	inactive	inactive	inactive	inactive	inactive	inactive	inactive	inactive	inactive	inactive	–
N#C/C(=C\c1ccc(O)cc1)C(=O)NCc1ccc(Cl)c(Cl)c1	inactive	inactive	inactive	inactive	inactive	inactive	inactive	inactive	inactive	inactive	inactive	–
N#C/C(=C\c1ccc(C(F)(F)F)cc1)C(=O)c1ccc[nH]1	inactive	inactive	inactive	inactive	inactive	inactive	inactive	inactive	inactive	inactive	inactive	–
